# Assay outcomes deposited in PubChem BioAssay by several laboratories.
# Rows were chosen to be rich in hits. Some 1.1% of all compounds tested hit in one or more screens of this group.
# DAGLB inhibitor = DAGLB lipase inhibitors, primary screen, biochemical, fluorescence, HTS; HEK293T DAGLB membrane lysate, EnzChek fluorogenic substrate; inhibition, % at 5.17 µM; hit rate 0.059% among 340,000; AID 504411, 2011; in the data active means inhibition above about 34%;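 further: 0% = enzyme with vehicle and 100% = wells lacking enzyme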
# Target sequence (Q8NCG7 whole entry, looked up): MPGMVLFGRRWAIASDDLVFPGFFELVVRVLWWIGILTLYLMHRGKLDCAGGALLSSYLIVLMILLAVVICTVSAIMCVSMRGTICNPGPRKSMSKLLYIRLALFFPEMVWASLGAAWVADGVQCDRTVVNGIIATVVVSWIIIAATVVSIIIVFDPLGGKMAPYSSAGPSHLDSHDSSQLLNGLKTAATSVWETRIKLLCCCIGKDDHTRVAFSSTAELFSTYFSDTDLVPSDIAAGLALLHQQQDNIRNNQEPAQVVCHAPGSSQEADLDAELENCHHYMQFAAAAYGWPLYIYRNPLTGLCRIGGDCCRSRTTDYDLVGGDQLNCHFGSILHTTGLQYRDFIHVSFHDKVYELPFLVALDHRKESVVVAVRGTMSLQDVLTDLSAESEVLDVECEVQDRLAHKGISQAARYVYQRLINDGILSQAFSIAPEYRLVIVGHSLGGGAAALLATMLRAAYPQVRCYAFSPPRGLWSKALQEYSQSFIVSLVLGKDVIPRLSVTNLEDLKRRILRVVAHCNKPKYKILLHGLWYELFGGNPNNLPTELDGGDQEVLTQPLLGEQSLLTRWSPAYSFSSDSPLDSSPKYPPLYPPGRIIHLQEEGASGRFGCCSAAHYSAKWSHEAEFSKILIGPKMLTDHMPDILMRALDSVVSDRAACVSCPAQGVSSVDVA
# core dimer inh = inhibitors of HCV core protein dimerization, primary screen, biochemical, TR-FRET, high-throughput | TR-FRET GST/Flag-core106 dimerization, 1536-well | inhibition, % at 5 µM | hit rate 0.33% among 300,000 | AID 1899, 2009;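 active means inhibition above the mean of all tested compounds plus 3 SD, set per screening campaign, cut at about 45% in these data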
#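 Material: Tagged HCV core106 pair (GST and Flag) | Amount: GST-core106 13.5 nM, Flag-core106 17 nM | Medium: KF-containing HEPES buffer, pH 7.45, DTT, CHAPS, BSA | Reagent: Eu donor and XL665 acceptor anti-tag antibodies | Schedule: 4 h at 22.5 °C | Technique: Time-resolved FRET, ex 340 nm, em 617 and 671 nm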
# MT1-MMP act inh = blockers of MT1-MMP proenzyme processing, primary screen, HT1080 RFP-PRO-GFP cells, GFP/RFP fluorescence; Matrix metalloproteinase-14 (Homo sapiens), P50281; GFP/RFP ratio fluorescence, overnight; percent of plate control window, DMSO zero; GFP/RFP ratio change, % at 20 µM; hit rate 0.061% among 360,000; AID 651647, 2012;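 active means GFP/RFP ratio change of at least 30% with cell ATP level not reduced by more than half and red fluorescence within 50% of control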
#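 Test system: HT1080 RFP-PRO-GFP cells; Benchmarks: DMSO and RFP-L50D-GFP cell wells; Timing: cells overnight before dosing, compound overnight, 37 °C, 5% CO2; Compound: one 20 µM compound dose with 1% DMSO; Read-out: GFP/RFP fluorescence ratio.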
# Vif imaging = HIV Vif self-association inhibitors, primary screen, imaging, HEK293T, single point; HEK293T cells, Vif self-association by quenched fluorescence, 24 h; inhibition, % at 7.49 µM; hit rate 0.35% among 340,000; AID 602346, 2012; in the data active means inhibition above about 50%, passing the limit was not always enough
# NR2E3 ag-1 = inhibitors of NR2E3-RetCOR corepressor binding, primary screen, NR2E3 agonist project, biochemical, TR-FRET, GST-NR2E3, biotin-RetCOR. inhibition of corepressor binding, % at 4.78 µM. Photoreceptor-specific nuclear receptor (Homo sapiens), Q9Y5X4. AID 2300, 2010. hit rate 0.12% among 320,000. 1536-well;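 active means percent inhibition above the cutoff of mean plus 3 SD of all tested compounds, set per screening campaign, cut at about 20% in these data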;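 further: 0% = DMSO wells and 100% = biotin wells as full block of FRET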
#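 Material: NR2E3–RetCOR corepressor complex / Amount: 1.35 nM GST-NR2E3 / Medium: Tris pH 7.5 / Compound: single nominal compound dose of 4.8 µM / Incubation: 5 h at 4 °C / Technique: TR-FRET, Eu(K)-anti-GST donor, streptavidin-D2 acceptor, ex 340, em 617/671 nm / Read-out basis: percent loss of FRET ratio relative to control wells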
# NR2E3 ag-2 = NR2E3 agonists in two-hybrid cells, primary screen, cell-based, luminescence, CHO-S, Gal4-NCOR/VP16-NR2E3; hit rate 0.35% among 360,000; luciferase; inhibition of corepressor binding, % at 3.98 µM; AID 602229, 2012; Photoreceptor-specific nuclear receptor (Homo sapiens), Q9Y5X4;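 active means inhibition above the mean of all tested compounds plus 3 SD, cut at about 70% in these data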;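 further: 0% = DMSO with NR2E3 transfected cells and 100% = cells lacking NR2E3 construct; higher means lower luciferase signal from less NR2E3 corepressor binding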
# NR2E3 ag conf = NR2E3 agonist confirmation in cells, cell-based, luminescence, CHO-S two-hybrid; shares compounds with NR2E3 ag-2; CHO-S mammalian two-hybrid NR2E3-NCOR, luciferase luminescence; inhibition, % at 3.98 µM; hit rate 51% among 2,300;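 active means average inhibition above a cutoff equal to the mean inhibition of all tested compounds plus one SD, cut at about 70% in these data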;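 further: 0% = DMSO in NR2E3 cells and 100% = DMSO in cells lacking NR2E3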
# GAL4-VP16 luc = GAL4-VP16 reporter modulators, confirmation, counter-screen for NR2E3 agonist project, cell-based, luminescence, CHO-S, high throughput | shares compounds with NR2E3 ag-2 | CHO-S GAL4-VP16 luciferase reporter | inhibition, % at 3.98 µM | hit rate 29% among 2,300;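 active means mean inhibition above a cutoff equal to the average over all tested compounds plus one standard deviation, cut at about 70% in these data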;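 further: luciferase from a UAS reporter driven by GAL4-VP16 transactivation; 0% = DMSO with VP16-transfected cells and 100% = DMSO with cells lacking VP16; higher means less reporter light so more repression of VP16 activity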
# An asterisk follows results filed as active; i = inactive; . = no result shown.
SMILES,DAGLB inhibitor,core dimer inh,MT1-MMP act inh,Vif imaging,NR2E3 ag-1,NR2E3 ag-2,NR2E3 ag conf,GAL4-VP16 luc
CCOC(=O)C1(Cc2cccc(OC)c2)CCN(CC(O)CO)CC1 (stereo unspecified),-1.1,0.0,-2.4,2.3,2.0,8.8,.,.
Fc1ccc(NC(=S)NNc2ncc(C(F)(F)F)cc2Cl)c(F)c1,-2.3,3.2,-10.8,-10.2,3.9,79.8*,67.5,56.8
CC1=[N+](C)c2c(ccc3cccnc23)C1(C)C,6.2,.,6.6,4.2,.,92.3*,98.8*,84.6*
c1ccc(CCNc2nc(-c3ccccn3)nc3ccccc23)cc1,5.5,8.7,7.5,-11.5,0.1,103.2*,99.8*,84.6*
Cc1cc(N2CCCCC2)nc(NCc2ccccc2)n1,-0.4,-14.4,-14.6,2.2,-2.2,44.7,.,.
Cc1ccccc1C(=O)Nc1ccc(C(=O)N/N=C/c2ccncc2)cc1,-1.1,-2.0,-0.6,-1.1,1.8,21.5,.,.
Cc1nc(N/N=C/c2cccc(F)c2)cc(N2CCOCC2)n1,-3.7,9.7,-2.6,12.0,2.1,49.3,20.9,13.4
O=[N+]([O-])c1ccc2c(c1)ncn2CCc1ccccc1,-0.7,.,1.9,5.0,.,76.1*,-7.5,-11.0
CC1OC2CC(=O)OC2C2=C1C(=O)c1c(O)cccc1C2=O (stereo unspecified),.,.,-178.3,-73.3,.,101.4*,97.7*,97.5*
Cc1ccccc1S(=O)Cc1ccc(C(=O)N2CCN(C(=O)c3ccco3)CC2)o1 (stereo unspecified),-1.1,7.4,-0.8,-9.0,-1.9,19.8,.,.
CCCOc1ccc(CSc2nc3ccccc3[nH]2)cc1,-4.0,3.5,3.6,-12.1,5.5,74.2*,73.7*,44.3
CCN(CC)c1ccc2cc(-c3nc4ccccc4[nH]3)c(=O)oc2c1,i,-6.4,-408.5,.,-1.4,-46.5,.,.
C=CCN1C(=O)/C(=C\c2ccc(Oc3nc(N4CCOCC4)nc(N4CCOCC4)n3)c(OC)c2)SC1=S,-1.1,0.3,0.8,-9.0,-0.7,-18.9,.,.
OC(c1ccc(F)cc1)c1nc(-c2ccncc2)cs1 (stereo unspecified),.,.,6.8,-4.6,.,79.1*,83.2*,71.0*
C/C(=N\Nc1nc(-c2ccccn2)nc2ccccc12)c1ccc(F)cc1,-3.7,-5.2,-2.3,-16.4,2.1,-2.7,.,.
CC[C@@H](C(=O)[C@@H](C)[C@@H](O)[C@H](C)[C@@H]1O[C@@H]([C@@H](CC)C(=O)O)CC[C@@H]1C)[C@H]1O[C@]2(C=C[C@@H](O)[C@]3(CC[C@@](C)([C@H]4CC[C@](O)(CC)[C@H](C)O4)O3)O2)[C@H](C)C[C@@H]1C,1.3,.,-15.6,-14.8,.,102.3*,99.8*,84.0*
Cc1ccc(NNC(=O)C(=O)N2CCCCC2)cc1,1.9,1.0,-0.5,3.2,1.8,57.4,37.4,24.2
Cc1nc2ccc(NS(=O)(=O)c3cccc([N+](=O)[O-])c3)cc2s1,-1.4,.,8.2,-13.5,.,62.8,85.3*,72.3*
Cc1cccc(Nc2nc(N3CCCCC3)nc(N3CCCCC3)n2)c1,-23.5,3.7,2.0,-2.7,2.2,-20.1,.,.
CC1(Cc2ccc(OC(F)(F)F)cc2)C(=O)Nc2ccc(S(=O)(=O)NC3CCCCC3)cc21 (stereo unspecified),.,.,-31.9,-18.9,.,85.1*,50.9,23.0
COc1cc(N=Nc2ccc(C)cc2S(N)(=O)=O)c(C)cc1N,29.4,.,28.9,-16.9,.,-26.0,.,.
Cc1nn(-c2ccc(F)cc2)c(Cl)c1C(=O)NCC1CCCO1 (stereo unspecified),-1.9,.,0.0,-20.4,3.1,2.9,.,.
OC1(c2ccc(OC(F)F)cc2)CSC(=Nc2cccnc2)N1C1CC1 (stereo unspecified),1.8,2.4,-1.2,-50.9,1.2,69.0,70.0,60.1
O=C(NCc1ccccc1)c1cccc2c(-c3ccc(F)c(F)c3)coc12,.,.,0.6,2.9,.,-65.9,.,.
Cn1c(=O)n(C)c2cc(NS(=O)(=O)c3ccc4c(c3)CCCC4)ccc21,4.1,2.4,19.5,-8.1,1.4,65.6,85.0*,67.8
SMILES,DAGLB inhibitor,core dimer inh,MT1-MMP act inh,Vif imaging,NR2E3 ag-1,NR2E3 ag-2,NR2E3 ag conf,GAL4-VP16 luc
Cc1cc(C)c(S(=O)(=O)/N=C2/C=C(Sc3ncn[nH]3)C(=O)c3ccccc32)cc1C,0.6,-10.7,-94.4,2.7,9.1,101.6*,48.9,-12.0
CCOC(=O)N1CCN(C(=O)c2ccc(S(=O)(=O)Nc3ccc(C)cc3)cc2)CC1,-1.1,.,-2.0,-10.1,.,54.0,81.0*,51.4
O=C1c2ccccc2C(=O)c2c1ccc(C(=O)N1CCCCC1)c2NCCO,0.6,-43.5,23.2,-15.4,-4.1,-26.7,.,.
COc1ccc(/C=C2\SC(=O)N(CCCC(=O)Nc3cc(Cl)ccc3C(=O)O)C2=O)cc1,12.4,.,-0.9,2.2,.,87.7*,79.6*,87.4*
NC(=O)c1ccc(N2CCN(S(=O)(=O)c3cccs3)CC2)c([N+](=O)[O-])c1,-0.1,.,-2.6,-2.8,.,81.9*,94.8*,78.4*
CCOc1cc(/C=N/Nc2cc(C)nc(-n3nc(C)cc3C)n2)ccc1O,10.9,1.8,13.4,-0.2,0.2,90.5*,2.8,-10.8
CC(=O)Nc1ccc(Nc2cc(C)nc3c(-c4ccccc4)cnn23)cc1,2.2,-1.8,-6.4,-18.8,0.6,49.7,51.6,-10.7
O=C1N(c2ccccc2)C[C@@H]2C[C@@H](c3cc4ccccc4o3)N3CCC[C@@]123,-0.3,.,-16.9,-10.4,.,77.8*,98.6*,85.0*
CC(=O)Nc1ccc2c(c1)CN(c1cc(C)ccc1C)CO2,2.9,-3.6,-4.3,-3.0,-0.5,6.2,.,.
